# Data taken from ChEMBL document CHEMBL1154751, “Evaluation of di-sansalvamide A derivatives: synthesis, structure-activity relationship, and mechanism of action” (J Med Chem, 2009).
# Residues, ends and D or L forms follow the SMILES beside them.
# Assays:
# HCT-116 = assay: Growth inhibition of human HCT116 cells at 5 uM after 24 hrs by [3H]thymidine uptake assay; type: functional; conditions: read-out: GI
# [1] = Growth inhibition of human PL45 cells at 5 uM after 24 hrs by [3H]thymidine uptake assay; type: functional; conditions: read-out: GI
# [2] = Inhibition of HSP90
# [3] = Growth inhibition of Pancreatic cancer cells; type: functional, cell-based; conditions: Cancer cell lines
# [4] = Cytotoxicity against human K2 O/E cells over expressing tetracycline inducible IP6K2 protein assessed as cell survival; type: functional
# How it was run: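 Stable tetracycline-inducible Myc-IP6K2 HEK293 line. IP6K2 overexpression induced with 1 μg/mL tetracycline for 24 h; wild-type control cells got vehicle alone. Cells then exposed to 25 nM drug or DMSO (no drug) for 48 h. Viability read by CCK-8 assay and expressed relative to control set at 100%.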
# [5] = Potency index, ratio of novobiocin IC50 to compound IC50 for HSP90 HSP90
Compound,inhibition of growth at 5 µM (HCT-116) [%],inhibition of growth at 5 µM [1] [%],EC50 [2] [nM],IC50 [3] [nM],Survival [4] [%],Ratio IC50 [5]
CC(C)C[C@@H]1NC(=O)[C@@H](Cc2ccccc2)NC(=O)[C@@H](CC(C)C)NC(=O)[C@@H](C(C)C)NC(=O)[C@@H](CC(C)C)NC(=O)[C@H](CC(C)C)NC(=O)[C@@H](Cc2ccccc2)NC(=O)[C@@H](CC(C)C)NC(=O)[C@@H](C(C)C)NC(=O)[C@@H](CC(C)C)NC1=O,40,79,,,,
CC(C)C[C@@H]1NC(=O)[C@H](Cc2ccccc2)NC(=O)[C@@H](CC(C)C)NC(=O)[C@@H](C(C)C)NC(=O)[C@H](CC(C)C)NC(=O)[C@H](CC(C)C)NC(=O)[C@@H](Cc2ccccc2)NC(=O)[C@@H](CC(C)C)NC(=O)[C@@H](C(C)C)NC(=O)[C@H](CC(C)C)NC1=O,0,7,,,,
CC(C)C[C@@H]1NC(=O)[C@H](Cc2ccccc2)NC(=O)[C@H](CC(C)C)NC(=O)[C@H](C(C)C)NC(=O)[C@@H](CC(C)C)NC(=O)[C@H](CC(C)C)NC(=O)[C@H](Cc2ccccc2)NC(=O)[C@H](CC(C)C)NC(=O)[C@H](C(C)C)NC(=O)[C@@H](CC(C)C)NC1=O,0,12,,,,
CC(C)C[C@@H]1NC(=O)[C@H](CC(C)C)NC(=O)[C@@H](Cc2ccccc2)NC(=O)[C@@H](CC(C)C)NC(=O)[C@@H](C(C)C)NC(=O)[C@H](CC(C)C)NC(=O)[C@H](CC(C)C)NC(=O)[C@@H](Cc2ccccc2)NC(=O)[C@@H](CC(C)C)NC(=O)[C@@H](C(C)C)NC1=O,0,10,,,,
CC(C)C[C@@H]1NC(=O)[C@H](Cc2ccccc2)NC(=O)[C@H](CC(C)C)NC(=O)[C@H](C(C)C)NC(=O)[C@H](CC(C)C)NC1=O (cyclo(FLLVL)),33,25,,,,
CC(C)C[C@@H]1NC(=O)[C@H](C(C)C)NC(=O)[C@H](CC(C)C)NC(=O)[C@@H](CC(C)C)NC(=O)[C@@H](Cc2ccccc2)NC(=O)[C@H](CC(C)C)NC(=O)[C@H](C(C)C)NC(=O)[C@H](CC(C)C)NC(=O)[C@@H](CC(C)C)NC(=O)[C@@H](Cc2ccccc2)NC1=O,0,12,,,,
CO[C@@H]1[C@@H](OC(N)=O)[C@@H](O)[C@H](Oc2ccc3c(O)c(NC(=O)c4ccc(O)c(CC=C(C)C)c4)c(=O)oc3c2C)OC1(C)C [NOVOBIOCIN],,,100000,,,
CC(C)C[C@@H]1NC(=O)[C@H](Cc2ccccc2)NC(=O)[C@@H](CC(C)C)NC(=O)[C@@H](C(C)C)NC(=O)[C@H](CC(C)C)NC(=O)[C@@H](CC(C)C)NC(=O)[C@@H](Cc2ccccc2)NC(=O)[C@@H](CC(C)C)NC(=O)[C@@H](C(C)C)NC(=O)[C@@H](CC(C)C)NC1=O,0,17,,,,
CC(C)C[C@@H]1NC(=O)[C@H](Cc2ccccc2)NC(=O)[C@H](CC(C)C)NC(=O)[C@@H](C(C)C)NC(=O)[C@H](CC(C)C)NC(=O)[C@H](CC(C)C)NC(=O)[C@H](Cc2ccccc2)NC(=O)[C@H](CC(C)C)NC(=O)[C@@H](C(C)C)NC(=O)[C@H](CC(C)C)NC1=O,0,30,,,,
CC(C)C[C@@H]1NC(=O)[C@H](CC(C)C)NC(=O)[C@@H](Cc2ccccc2)NC(=O)[C@@H](CC(C)C)NC(=O)[C@H](C(C)C)NC(=O)[C@H](CC(C)C)NC(=O)[C@H](CC(C)C)NC(=O)[C@@H](Cc2ccccc2)NC(=O)[C@@H](CC(C)C)NC(=O)[C@H](C(C)C)NC1=O,0,36,,,,
CC(C)C[C@@H]1NC(=O)[C@H](Cc2ccccc2)NC(=O)[C@@H](Cc2ccccc2)N(C)C(=O)[C@@H](C(C)C)NC(=O)[C@H](CC(C)C)NC(=O)[C@H](CC(C)C)NC(=O)[C@H](Cc2ccccc2)NC(=O)[C@@H](Cc2ccccc2)N(C)C(=O)[C@@H](C(C)C)NC(=O)[C@H](CC(C)C)NC1=O,0,10,,,,
CC(C)C[C@@H]1NC(=O)[C@H](Cc2ccccc2)NC(=O)[C@H](CC(C)C)NC(=O)[C@@H](C(C)C)NC(=O)[C@@H](CC(C)C)NC(=O)[C@H](CC(C)C)NC(=O)[C@H](Cc2ccccc2)NC(=O)[C@H](CC(C)C)NC(=O)[C@@H](C(C)C)NC(=O)[C@@H](CC(C)C)NC1=O,0,25,,,,
CC(C)C[C@@H]1NC(=O)[C@H](C(C)C)NC(=O)[C@@H](CC(C)C)NC(=O)[C@@H](Cc2ccccc2)NC(=O)[C@H](Cc2ccccc2)NC(=O)[C@H](CC(C)C)NC(=O)[C@H](C(C)C)NC(=O)[C@@H](CC(C)C)NC(=O)[C@@H](Cc2ccccc2)NC(=O)[C@H](Cc2ccccc2)NC1=O,0,10,,,,
CC(C)C[C@@H]1NC(=O)[C@H](Cc2ccccc2)NC(=O)[C@@H](Cc2ccccc2)NC(=O)[C@@H](C(C)C)NC(=O)[C@H](CC(C)C)NC(=O)[C@H](CC(C)C)NC(=O)[C@H](Cc2ccccc2)NC(=O)[C@@H](Cc2ccccc2)NC(=O)[C@@H](C(C)C)NC(=O)[C@H](CC(C)C)NC1=O,16,13,,,,
CC(C)C[C@@H]1NC(=O)[C@H](Cc2ccccc2)NC(=O)[C@@H](CC(C)C)NC(=O)[C@@H](C(C)C)NC(=O)[C@@H](CC(C)C)NC(=O)[C@H](CC(C)C)NC(=O)[C@@H](Cc2ccccc2)NC(=O)[C@@H](CC(C)C)NC(=O)[C@@H](C(C)C)NC(=O)[C@@H](CC(C)C)NC1=O,0,12,,,,
CC(C)C[C@@H]1NC(=O)[C@H](Cc2ccccc2)NC(=O)[C@@H](CC(C)C)NC(=O)[C@@H](C(C)C)NC(=O)[C@@H](CC(C)C)NC(=O)[C@H](CC(C)C)NC(=O)[C@H](Cc2ccccc2)NC(=O)[C@@H](CC(C)C)NC(=O)[C@@H](C(C)C)NC(=O)[C@@H](CC(C)C)NC1=O,17,21,,,,
CC(C)C[C@@H]1NC(=O)[C@H](Cc2ccccc2)NC(=O)[C@@H](CC(C)C)NC(=O)[C@@H](C(C)C)NC(=O)[C@H](CC(C)C)NC(=O)[C@@H](CC(C)C)NC(=O)[C@H](Cc2ccccc2)NC(=O)[C@@H](CC(C)C)NC(=O)[C@@H](C(C)C)NC(=O)[C@@H](CC(C)C)NC1=O,0,4,,,,
CC(C)C[C@@H]1NC(=O)[C@H](Cc2ccccc2)NC(=O)[C@@H](CC(C)C)NC(=O)[C@H](C(C)C)NC(=O)[C@@H](CC(C)C)NC(=O)[C@H](CC(C)C)NC(=O)[C@H](Cc2ccccc2)NC(=O)[C@@H](CC(C)C)NC(=O)[C@H](C(C)C)NC(=O)[C@@H](CC(C)C)NC1=O,0,9,,,,
CC(C)C[C@@H]1NC(=O)[C@H](Cc2ccccc2)NC(=O)[C@@H](CC(C)C)NC(=O)[C@@H](C(C)C)NC(=O)[C@@H](CC(C)C)NC(=O)[C@H](CC(C)C)NC(=O)[C@@H](Cc2ccccc2)NC(=O)[C@@H](CC(C)C)NC(=O)[C@@H](C(C)C)NC(=O)[C@H](CC(C)C)NC1=O,0,15,,,,
CC(C)C[C@@H]1NC(=O)[C@H](C(C)C)NC(=O)[C@@H](CC(C)C)NC(=O)[C@@H](CC(C)C)NC(=O)[C@H](Cc2ccccc2)NC(=O)[C@H](CC(C)C)NC(=O)[C@H](C(C)C)NC(=O)[C@@H](CC(C)C)NC(=O)[C@@H](CC(C)C)NC(=O)[C@H](Cc2ccccc2)NC1=O,0,48,,,,
CC(C)C[C@@H]1NC(=O)[C@H](CC(C)C)NC(=O)[C@@H](Cc2ccccc2)NC(=O)[C@H](CC(C)C)NC(=O)[C@H](C(C)C)NC(=O)[C@H](CC(C)C)NC(=O)[C@H](CC(C)C)NC(=O)[C@@H](Cc2ccccc2)NC(=O)[C@H](CC(C)C)NC(=O)[C@H](C(C)C)NC1=O,0,11,,,,
CC(C)C[C@@H]1NC(=O)[C@H](CC(C)C)NC(=O)[C@@H](Cc2ccccc2)NC(=O)[C@@H](CC(C)C)NC(=O)[C@@H](C(C)C)NC(=O)[C@@H](CC(C)C)NC(=O)[C@H](CC(C)C)NC(=O)[C@@H](Cc2ccccc2)NC(=O)[C@@H](CC(C)C)NC(=O)[C@@H](C(C)C)NC1=O,0,8,,,,
CC(C)C[C@@H]1NC(=O)[C@H](Cc2ccccc2)NC(=O)[C@@H](CC(C)C)NC(=O)[C@@H](C(C)C)NC(=O)[C@H](CC(C)C)NC(=O)[C@H](CC(C)C)NC(=O)[C@H](Cc2ccccc2)NC(=O)[C@@H](CC(C)C)NC(=O)[C@@H](C(C)C)NC(=O)[C@H](CC(C)C)NC1=O,99,99,2,1,3,50000
